ChEMBL document CHEMBL3627614, “Structure-based design, synthesis, X-ray studies, and biological evaluation of novel HIV-1 protease inhibitors containing isophthalamide-derived P2-ligands” (Bioorg Med Chem Lett, 2015)

What was measured:
Protease = Protease (Human immunodeficiency virus 1, UniProt Q9YQ12); test: Inhibition of HIV-1 protease by fluorometric assay
In short: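 Run by a previously published protease assay protocol, with inhibitory potency reported as the inhibition constant Ki.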

[1] = tested on: Human immunodeficiency virus 1; test: Antiviral activity against HIV-1 LAI infected in MT-2 cells measured after 7 days by MTT assay; assay type: functional, organism-based; details: Human immunodeficiency virus 1, LAI, MT2, 168 h

Sequence of Protease (Q9YQ12 whole entry): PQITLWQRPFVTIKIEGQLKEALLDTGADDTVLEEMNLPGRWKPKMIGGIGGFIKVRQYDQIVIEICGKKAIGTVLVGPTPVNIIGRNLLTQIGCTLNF

Ki (Protease) [nM] | Compound | IC50 [1] [nM]
20.4 | CCCN(C)C(=O)c1cc(OC)cc(C(=O)N[C@@H](Cc2ccccc2)[C@H](O)CN(CC(C)C)S(=O)(=O)c2ccc(OC)cc2)c1 | –
25.1 | CCCNC(=O)c1cccc(C(=O)N[C@@H](Cc2ccccc2)[C@H](O)CN(CC(C)C)S(=O)(=O)c2ccc(OC)cc2)c1 | –
5.1 | CCCN(C)C(=O)c1cccc(C(=O)N[C@@H](Cc2ccccc2)[C@H](O)CN(CC(C)C)S(=O)(=O)c2ccc(OC)cc2)c1 | –
158 | CCCN(C)C(=O)c1cc(NC)cc(C(=O)N[C@@H](Cc2ccccc2)[C@H](O)CN(CC(C)C)S(=O)(=O)c2ccc(OC)cc2)c1 | –
12.4 | CCCN(CCC)C(=O)c1cccc(C(=O)N[C@@H](Cc2ccccc2)[C@H](O)CN(CC(C)C)S(=O)(=O)c2ccc(OC)cc2)c1 | > 1000
0.42 | COc1ccc(S(=O)(=O)N(CC(C)C)C[C@@H](O)[C@H](Cc2ccccc2)NC(=O)c2cccc(C(=O)N3CCOCC3)c2)cc1 | 25
0.54 | COc1ccc(S(=O)(=O)N(CC(C)C)C[C@@H](O)[C@H](Cc2ccccc2)NC(=O)c2cccc(C(=O)N3CCN(C)CC3)c2)cc1 | 45
2.85 | COC[C@@H]1C[C@@H](O)CN1C(=O)c1cccc(C(=O)N[C@@H](Cc2ccccc2)[C@H](O)CN(CC(C)C)S(=O)(=O)c2ccc(OC)cc2)c1 | 178
0.27 | COC[C@H]1C[C@H](O)CN1C(=O)c1cccc(C(=O)N[C@@H](Cc2ccccc2)[C@H](O)CN(CC(C)C)S(=O)(=O)c2ccc(OC)cc2)c1 | 389
1.5 | COC[C@@H]1C[C@H](O)CN1C(=O)c1cccc(C(=O)N[C@@H](Cc2ccccc2)[C@H](O)CN(CC(C)C)S(=O)(=O)c2ccc(OC)cc2)c1 | > 1000
0.27 | COC[C@H]1C[C@@H](O)CN1C(=O)c1cccc(C(=O)N[C@@H](Cc2ccccc2)[C@H](O)CN(CC(C)C)S(=O)(=O)c2ccc(OC)cc2)c1 | 190
0.63 | Cc1coc(CN(C)C(=O)c2cccc(C(=O)N[C@@H](Cc3ccccc3)[C@H](O)CN(CC(C)C)S(=O)(=O)c3ccc(CO)cc3)c2)n1 | –
0.31 | COCc1coc(CN(C)C(=O)c2cccc(C(=O)N[C@@H](Cc3ccccc3)[C@H](O)CN(CC(C)C)S(=O)(=O)c3ccc(OC)cc3)c2)n1 | 25
0.21 | COc1ccc(S(=O)(=O)N(CC(C)C)C[C@@H](O)[C@H](Cc2ccccc2)NC(=O)c2cc(C)cc(C(=O)N(C)Cc3nc(C)oc3C)c2)cc1 | 31

Compound | Ki (Protease) [nM] | IC50 [1] [nM]
COc1ccc(S(=O)(=O)N(CC(C)C)C[C@@H](O)[C@H](Cc2ccccc2)NC(=O)c2cccc(C(=O)N(C)Cc3nc(C)oc3C)c2)cc1 | 0.17 | 14
